ChEMBL document CHEMBL1140728, “Synthesis and biological activity of human neuropeptide S analogues modified in position 2” (J Med Chem, 2008)
Non-standard residues stand in square brackets, D forms with d. Residues, ends and D or L forms follow the SMILES beside them. Phe(4-NO2) = N[C@@H](Cc1ccc([N+](=O)[O-])cc1)C(=O)O; Dip = N[C@H](C(=O)O)C(c1ccccc1)c1ccccc1; Phe(4-F) = N[C@@H](Cc1ccc(F)cc1)C(=O)O; Phe(4-I) = N[C@@H](Cc1ccc(I)cc1)C(=O)O; Phe(4-Me) = Cc1ccc(C[C@H](N)C(=O)O)cc1; 2Nal = N[C@@H](Cc1ccc2ccccc2c1)C(=O)O; hPhe = N[C@@H](CCc1ccccc1)C(=O)O; Tic = O=C(O)[C@@H]1Cc2ccccc2CN1; β3hF = N[C@H](CC(=O)O)Cc1ccccc1; Phg = N[C@H](C(=O)O)c1ccccc1

Tests used:
Type in all cases: functional, cell-based
[1] = molecular target: T1, Neuropeptide S receptor (Mus musculus) (UniProt Q8BZP8); assay: Agonist activity at mouse recombinant NPS receptor expressed in HEK293 cells assessed as intracellular calcium mobilization at 10 umol
T1 sequence (whole entry): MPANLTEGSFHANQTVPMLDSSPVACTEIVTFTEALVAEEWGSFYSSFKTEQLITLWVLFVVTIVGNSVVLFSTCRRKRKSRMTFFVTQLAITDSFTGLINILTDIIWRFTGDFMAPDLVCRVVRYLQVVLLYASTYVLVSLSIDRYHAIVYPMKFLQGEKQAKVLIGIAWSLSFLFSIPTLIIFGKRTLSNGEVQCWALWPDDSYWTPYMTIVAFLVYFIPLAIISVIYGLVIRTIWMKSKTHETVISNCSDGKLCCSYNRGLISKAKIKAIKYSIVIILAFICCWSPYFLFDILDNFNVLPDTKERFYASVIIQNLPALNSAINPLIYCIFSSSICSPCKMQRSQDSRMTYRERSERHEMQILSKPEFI

Neuropeptide S receptor = molecular target: T2, Neuropeptide S receptor (Mus musculus, UniProt Q8BZP8); assay: Agonist activity at mouse recombinant NPS receptor expressed in HEK293 cells assessed as intracellular calcium mobilization
T2 sequence (Q8BZP8 whole entry): T1 sequence (whole entry)
Summary of the method: (§1)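 HEK293 cells stably expressing mouse NPSR, kept in DMEM with 10% FBS, 2 mM L-glutamine and hygromycin (100 mg/L), were seeded at 50 000 cells/well. Next day they were loaded with Fluo-4 AM (3 µmol), probenecid (2.5 mmol) and 0.01% pluronic acid for 30 min at 37 °C. Agonist dilutions in HBSS/HEPES with 0.02% BSA were added, and FlexStation II fluorescence was read at 22 °C.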

[2] = molecular target: T1, Neuropeptide S receptor (Mus musculus); assay: Agonist activity at mouse recombinant NPS receptor expressed in HEK293 cells assessed as intracellular calcium mobilization relative to baseline; summary of the method: as §1

| Compound | Activity [1] | EC50 (Neuropeptide S receptor) | Emax [2] |
| --- | --- | --- | --- |
| CSCC[C@H](NC(=O)CNC(=O)[C@@H](NC(=O)CNC(=O)[C@@H](NC(=O)CNC(=O)[C@H](CC(N)=O)NC(=O)[C@H](CCCNC(=N)N)NC(=O)[C@@H](NC(=O)[C@@H](N)CO)C(c1ccccc1)c1ccccc1)C(C)C)[C@@H](C)O)C(=O)N[C@@H](CCCCN)C(=O)N[C@@H](CCCCN)C(=O)N[C@H](C(=O)N[C@@H](CO)C(=O)N[C@@H](Cc1ccccc1)C(=O)N[C@@H](CCC(N)=O)C(=O)N[C@@H](CCCNC(=N)N)C(=O)N[C@@H](C)C(=O)N[C@@H](CCCCN)C(=O)N[C@@H](CO)C(=O)O)[C@@H](C)O (H-S[Dip]RNGVGTGMKKTSFQRAKS-OH) | 130% | – | – |
| CSCC[C@H](NC(=O)CNC(=O)[C@@H](NC(=O)CNC(=O)[C@@H](NC(=O)CNC(=O)[C@H](CC(N)=O)NC(=O)[C@H](CCCNC(=N)N)NC(=O)[C@H](Cc1ccc(F)cc1)NC(=O)[C@@H](N)CO)C(C)C)[C@@H](C)O)C(=O)N[C@@H](CCCCN)C(=O)N[C@@H](CCCCN)C(=O)N[C@H](C(=O)N[C@@H](CO)C(=O)N[C@@H](Cc1ccccc1)C(=O)N[C@@H](CCC(N)=O)C(=O)N[C@@H](CCCNC(=N)N)C(=O)N[C@@H](C)C(=O)N[C@@H](CCCCN)C(=O)N[C@@H](CO)C(=O)O)[C@@H](C)O (H-S[Phe(4-F)]RNGVGTGMKKTSFQRAKS-OH) | – | 1.1 nM | 291% |
| CSCC[C@H](NC(=O)CNC(=O)[C@@H](NC(=O)CNC(=O)[C@@H](NC(=O)CNC(=O)[C@H](CC(N)=O)NC(=O)[C@H](CCCNC(=N)N)NC(=O)[C@H](Cc1ccc(C)cc1)NC(=O)[C@@H](N)CO)C(C)C)[C@@H](C)O)C(=O)N[C@@H](CCCCN)C(=O)N[C@@H](CCCCN)C(=O)N[C@H](C(=O)N[C@@H](CO)C(=O)N[C@@H](Cc1ccccc1)C(=O)N[C@@H](CCC(N)=O)C(=O)N[C@@H](CCCNC(=N)N)C(=O)N[C@@H](C)C(=O)N[C@@H](CCCCN)C(=O)N[C@@H](CO)C(=O)O)[C@@H](C)O (H-S[Phe(4-Me)]RNGVGTGMKKTSFQRAKS-OH) | – | 0.676 nM | 317% |
| CSCC[C@H](NC(=O)CNC(=O)[C@@H](NC(=O)CNC(=O)[C@@H](NC(=O)CNC(=O)[C@H](CC(N)=O)NC(=O)[C@H](CCCNC(=N)N)NC(=O)[C@H](Cc1ccc([N+](=O)[O-])cc1)NC(=O)[C@@H](N)CO)C(C)C)[C@@H](C)O)C(=O)N[C@@H](CCCCN)C(=O)N[C@@H](CCCCN)C(=O)N[C@H](C(=O)N[C@@H](CO)C(=O)N[C@@H](Cc1ccccc1)C(=O)N[C@@H](CCC(N)=O)C(=O)N[C@@H](CCCNC(=N)N)C(=O)N[C@@H](C)C(=O)N[C@@H](CCCCN)C(=O)N[C@@H](CO)C(=O)O)[C@@H](C)O (H-S[Phe(4-NO2)]RNGVGTGMKKTSFQRAKS-OH) | – | 3.63 nM | 290% |
| CSCC[C@H](NC(=O)CNC(=O)[C@@H](NC(=O)CNC(=O)[C@@H](NC(=O)CNC(=O)[C@H](CC(N)=O)NC(=O)[C@H](CCCNC(=N)N)NC(=O)[C@@H](NC(=O)[C@@H](N)CO)c1ccccc1)C(C)C)[C@@H](C)O)C(=O)N[C@@H](CCCCN)C(=O)N[C@@H](CCCCN)C(=O)N[C@H](C(=O)N[C@@H](CO)C(=O)N[C@@H](Cc1ccccc1)C(=O)N[C@@H](CCC(N)=O)C(=O)N[C@@H](CCCNC(=N)N)C(=O)N[C@@H](C)C(=O)N[C@@H](CCCCN)C(=O)N[C@@H](CO)C(=O)O)[C@@H](C)O (H-S[Phg]RNGVGTGMKKTSFQRAKS-OH) | 141% | – | – |
| CSCC[C@H](NC(=O)CNC(=O)[C@@H](NC(=O)CNC(=O)[C@@H](NC(=O)CNC(=O)[C@H](CC(N)=O)NC(=O)[C@H](CCCNC(=N)N)NC(=O)[C@H](CCc1ccccc1)NC(=O)[C@@H](N)CO)C(C)C)[C@@H](C)O)C(=O)N[C@@H](CCCCN)C(=O)N[C@@H](CCCCN)C(=O)N[C@H](C(=O)N[C@@H](CO)C(=O)N[C@@H](Cc1ccccc1)C(=O)N[C@@H](CCC(N)=O)C(=O)N[C@@H](CCCNC(=N)N)C(=O)N[C@@H](C)C(=O)N[C@@H](CCCCN)C(=O)N[C@@H](CO)C(=O)O)[C@@H](C)O (H-S[hPhe]RNGVGTGMKKTSFQRAKS-OH) | – | 4.17 nM | 216% |
| CSCC[C@H](NC(=O)CNC(=O)[C@@H](NC(=O)CNC(=O)[C@@H](NC(=O)CNC(=O)[C@H](CC(N)=O)NC(=O)[C@H](CCCNC(=N)N)NC(=O)[C@H](Cc1ccc2ccccc2c1)NC(=O)[C@@H](N)CO)C(C)C)[C@@H](C)O)C(=O)N[C@@H](CCCCN)C(=O)N[C@@H](CCCCN)C(=O)N[C@H](C(=O)N[C@@H](CO)C(=O)N[C@@H](Cc1ccccc1)C(=O)N[C@@H](CCC(N)=O)C(=O)N[C@@H](CCCNC(=N)N)C(=O)N[C@@H](C)C(=O)N[C@@H](CCCCN)C(=O)N[C@@H](CO)C(=O)O)[C@@H](C)O [[2Nal2]hNPS] (H-S[2Nal]RNGVGTGMKKTSFQRAKS-OH) | – | 2.19 nM | 213% |
| H-SKRNGVGTGMKKTSFQRAKS-OH | 103% | – | – |
| H-SQRNGVGTGMKKTSFQRAKS-OH | 54% | – | – |
| H-STRNGVGTGMKKTSFQRAKS-OH | 114% | – | – |

Next, values leading:

| Activity [1] | EC50 (Neuropeptide S receptor) | Emax [2] | Compound |
| --- | --- | --- | --- |
| – | 1.78 nM | 243% | CSCC[C@H](NC(=O)CNC(=O)[C@@H](NC(=O)CNC(=O)[C@@H](NC(=O)CNC(=O)[C@H](CC(N)=O)NC(=O)[C@H](CCCNC(=N)N)NC(=O)[C@H](Cc1ccc(I)cc1)NC(=O)[C@@H](N)CO)C(C)C)[C@@H](C)O)C(=O)N[C@@H](CCCCN)C(=O)N[C@@H](CCCCN)C(=O)N[C@H](C(=O)N[C@@H](CO)C(=O)N[C@@H](Cc1ccccc1)C(=O)N[C@@H](CCC(N)=O)C(=O)N[C@@H](CCCNC(=N)N)C(=O)N[C@@H](C)C(=O)N[C@@H](CCCCN)C(=O)N[C@@H](CO)C(=O)O)[C@@H](C)O (H-S[Phe(4-I)]RNGVGTGMKKTSFQRAKS-OH) |
| – | 8.13 nM | 244% | CSCC[C@H](NC(=O)CNC(=O)[C@@H](NC(=O)CNC(=O)[C@@H](NC(=O)CNC(=O)[C@H](CC(N)=O)NC(=O)[C@H](CCCNC(=N)N)NC(=O)[C@@H]1Cc2ccccc2CN1C(=O)[C@@H](N)CO)C(C)C)[C@@H](C)O)C(=O)N[C@@H](CCCCN)C(=O)N[C@@H](CCCCN)C(=O)N[C@H](C(=O)N[C@@H](CO)C(=O)N[C@@H](Cc1ccccc1)C(=O)N[C@@H](CCC(N)=O)C(=O)N[C@@H](CCCNC(=N)N)C(=O)N[C@@H](C)C(=O)N[C@@H](CCCCN)C(=O)N[C@@H](CO)C(=O)O)[C@@H](C)O (H-S[Tic]RNGVGTGMKKTSFQRAKS-OH) |
| 177% | – | – | CSCC[C@H](NC(=O)CNC(=O)[C@@H](NC(=O)CNC(=O)[C@@H](NC(=O)CNC(=O)[C@H](CC(N)=O)NC(=O)[C@H](CCCNC(=N)N)NC(=O)C[C@H](Cc1ccccc1)NC(=O)[C@@H](N)CO)C(C)C)[C@@H](C)O)C(=O)N[C@@H](CCCCN)C(=O)N[C@@H](CCCCN)C(=O)N[C@H](C(=O)N[C@@H](CO)C(=O)N[C@@H](Cc1ccccc1)C(=O)N[C@@H](CCC(N)=O)C(=O)N[C@@H](CCCNC(=N)N)C(=O)N[C@@H](C)C(=O)N[C@@H](CCCCN)C(=O)N[C@@H](CO)C(=O)O)[C@@H](C)O (H-S[β3hF]RNGVGTGMKKTSFQRAKS-OH) |
| 39% | – | – | H-SDRNGVGTGMKKTSFQRAKS-OH |
| 170% | – | – | H-SERNGVGTGMKKTSFQRAKS-OH |
| – | 1.1 nM | 270% | H-SFRNGVGTGMKKTSFQRAKS-OH [NEUROPEPTIDE S] |
| – | 132 nM | 288% | H-SHRNGVGTGMKKTSFQRAKS-OH |
| – | 8.32 nM | 282% | H-SLRNGVGTGMKKTSFQRAKS-OH |
| 49% | – | – | H-SNRNGVGTGMKKTSFQRAKS-OH |
| – | 2.24 nM | 323% | H-SWRNGVGTGMKKTSFQRAKS-OH |
| – | 2.34 nM | 312% | H-SYRNGVGTGMKKTSFQRAKS-OH |
